Only some compounds are listed: those with a hit (about 4.8% of all), similar ones and a draw of the others.
HSF1 activator – increases HSF-1 driven luciferase reporter signal; NIH3T3-HGL HSF-1 luciferase reporter, MG132, 8 h; 100% = twice DMSO control signal; activation, % at 9 µM; 1.7% of 300,000 active; AID 504408;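 active = mean replicate activation of at least 50% with a set share of replicates each reaching 50%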;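 also: 0% = median of the neutral control wells and 100% = twice that signal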
GPR7 antagonist – human neuropeptides B/W receptor 1 antagonism | P48145 | AID 1861 | GPR7-expressing cells, fluorescence antagonist assay | inhibition, % at 4.4 µM | 1.1% of 290,000 active; in the data active = inhibition above about 16%, passing the limit was not always enough;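 also: cells stimulated with the agonist NPW; 0% = agonist with vehicle and 100% = vehicle without agonist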
Target sequence (P48145 whole entry, looked up): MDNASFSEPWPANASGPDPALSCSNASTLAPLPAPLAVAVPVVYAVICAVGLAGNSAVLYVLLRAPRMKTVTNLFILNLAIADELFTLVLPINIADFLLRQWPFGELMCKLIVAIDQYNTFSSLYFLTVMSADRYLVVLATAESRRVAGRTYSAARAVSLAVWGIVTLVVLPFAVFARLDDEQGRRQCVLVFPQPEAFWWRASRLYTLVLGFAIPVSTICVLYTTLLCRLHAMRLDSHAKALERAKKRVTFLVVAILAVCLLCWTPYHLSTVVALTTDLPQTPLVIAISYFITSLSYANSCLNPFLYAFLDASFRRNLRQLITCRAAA
T cruzi repl – T. cruzi replication inhibition; T. cruzi beta-gal in NIH3T3, luminescence, 90 h; 1.4% of 300,000 active; inhibition, % (test concentration not listed);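 active = mean inhibition across valid replicates above about 55%, limit read from the data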;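 also: signal also drops with host cell toxicity which is not excluded here; 0% = plate median of DMSO wells and 100% = zero luminescence signal; higher percent means less beta-gal luminescence so fewer parasites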
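Assay system: NIH/3T3 host cells with β-galactosidase reporter T. cruzi; input: 5,000 host fibroblasts per well; compound: single 50 nL compound addition per well in DMSO; timing: ≥90 h infection period, 3 h prior cell attachment; measured by: GalScreen β-gal luminescence, detergent lysis, 60 min; evaluation: percent inhibition of parasite-derived β-gal signal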
697 NFkB inh – lowers PMA/ionomycin-induced NF-kB signal in 697 B cells; 697 B-cell NF-kB luciferase reporter, 16 h; inhibition, % at 4 µM; 0.33% of 330,000 active; in the data active = inhibition above about 35%
Jurkat NFkB inh – inhibitors of the PMA/ionomycin-induced NF-kB reporter in Jurkat cells. PMA/ionomycin-induced NF-kB luciferase reporter, luminescence. inhibition, % at 4 µM. 0.53% of 330,000 active; in the data active = inhibition above about 50%
HSF1 inhib – HSF1 inhibition | NIH3T3-HGL HSE-luciferase, MG132-induced, luminescence 8 h; stronger effect = lower value | activity change, negative = inhibition, % at 7.5 µM (by protocol) | 0.77% of 300,000 active | AID 2098;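 active = more than half of replicate wells show activity change below -50%, luminescence cut by over half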;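 also: luciferase reports HSF-1 transcriptional activity via heat shock element; 0% = median of DMSO wells and -100% = zero luminescence signal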
Starred values were filed as active, the others as inactive; ? = inconclusive; / = not tested or not shown.

SMILES	HSF1 activator	GPR7 antagonist	T cruzi repl	697 NFkB inh	Jurkat NFkB inh	HSF1 inhib
Cc1ccc(-c2nn(-c3ccccc3)cc2CN(C)C(=O)CCC(=O)O)cc1C	-60	4	26	-5	-15	-55*
CCN(CCNC(=O)CCCn1nc(C)n2c(cc3sccc32)c1=O)c1ccccc1	74*	-12	13	-2	1	49
O=S(=O)(NCC(c1cccnc1)N1CCc2ccccc2C1)c1ccccc1 (stereo not given)	-1	-1	23	-10	19	-2
Cc1cccc(NC(=O)c2nc[nH]c2C(=O)N[C@@H](CCCCNC(=O)OC(C)(C)C)C(=O)OC(C)(C)C)c1	2	/	62*	5	-12	9
COc1ccc(C(=O)OCCN=C2NS(=O)(=O)c3ccccc32)cc1OC	52*	-5	-36	0	-5	25
Cc1cccc(N=C2NC(=O)/C(=C/C=C/c3ccco3)S2)c1	-3	-8	-11	/	/	9
CC(=O)NC(CC(C)C)C(=O)NC(CO)C(=O)NC(CCC(=O)O)C(=O)NC(C)C(=O)NC(CC(C)C)C(N)=O (stereo not given)	7	/	?	9	8	1
CCN(CC)CC(=O)Nn1c(C)nc2c(ncn2-c2ccccc2)c1=O	2	-2	-19	7	6	-6
Cc1cccc(-[n+]2c(C)cc(C)c3c(=O)[nH]c(=O)[nH]c32)c1	63*	-4	-13	20	-2	14
Cc1cc2cc(CNC(=O)c3ccc(C)c([N+](=O)[O-])c3)ccc2[nH]1	-6	-8	-6	17	7	-1
COc1cc(CNC2CCCCCCC2)cc(Cl)c1OCC(N)=O	20	1	-18	-7	6	-6
Cc1cccn2cc(-c3ccccc3)nc12	69*	-8	-10	-118	-92	30
O=C(NCC(c1cccnc1)N1CCN(c2ccccc2F)CC1)OCc1ccccc1 (stereo not given)	11	8	56*	-82	-18	10
Cc1ccc2nc(NNC(=O)c3ccc(S(=O)(=O)N4CCc5ccccc5C4)cc3)sc2c1	-24	-1	71*	-40	0	-26
CCc1ccc(-c2nc(SCC(=O)N(CC)C3CCS(=O)(=O)C3)n[nH]2)cc1 (stereo not given)	0	/	1	-19	-8	5
Cc1ccc(C)c(NC(=S)N(CCc2nc3cc(C)c(C)cc3[nH]2)Cc2cccnc2)c1	17	-7	66*	-7	-6	10
COc1ccc(S(=O)(=O)Nc2cc3c4c(oc3c3ccccc23)CCCC4=O)cc1	56*	5	-20	-31	25	39
CC1CN(S(=O)(=O)c2cccc(C(=O)NCCC3=CCCCC3)c2)CC(C)O1 (stereo not given)	13	/	-6	-18	-6	1
Cc1cc(S(=O)(=O)N2CCN=C2c2ccccc2)ccc1F	-9	-3	-20	-26	8	-13
COc1ccccc1NC(=O)Cn1ccn(-c2cccc3ccccc23)c(=O)c1=O	-18	/	-17	11	15	-2
CC1(C)CC(CC(=O)Nc2nccs2)(c2ccccc2)CCO1 (stereo not given)	-19	11	-33	1	9	-5
CCN(CC)c1nc(-c2ccccc2)ncc1S(=O)(=O)c1ccc(C)cc1	6	-20	58*	-2	1	3
Cc1ccc2sc(N3CCN(C(=O)c4ccc([N+](=O)[O-])o4)CC3)nc2c1C	7	/	59*	16	11	-7
Cc1ccc(C(=O)COC(=O)c2cn3ccccc3n2)cc1	62*	-13	0	-2	2	32
Cc1ccc(S(=O)(=O)Nc2ccc(Oc3cccnc3)nc2)cc1	6	-2	15	2	17	5
Cn1cc(CNC(=O)c2sc3cccc(Cl)c3c2Cl)cn1	90*	-6	7	13	-9	57
CC(C)(C)Cc1nnc(NS(=O)(=O)c2ccc(F)cc2)s1	-65	-7	-12	-12	8	-53*
Cc1c(OCC(=O)NCc2ccncc2)ccc2c3c(c(=O)oc12)CCCC3	-12	-3	-1	-1	-8	4
Cc1cc(C)c(S(=O)(=O)N/N=C/c2ccc3c(c2)OCO3)c(C)c1	-64	-10	-3	8	8	-55*
